An excerpt weighted towards active compounds, which were near 2.4% of everything screened.
TAG inh: triacylglycerol accumulation inhibition | AID 651582 | 230,000 tested, 0.66% active | H9c2 cells, Nile Red lipid (TAG) fluorescence; cells loaded with 200 µM oleic acid | inhibition, % at 12.5 µM;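 active = pattern-corrected inhibition of lipid staining of at least 50% with the nuclear-stain viability signal not falling by more than 50%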
TbMetRS inhib: blocks T. brucei methionyl-tRNA synthetase activity | purified T. brucei MetRS, ATP depletion, Kinase-Glo luminescence | inhibition, % at 11.9 µM | 360,000 tested, 0.4% active | AID 624268;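 active = inhibition above a per-plate cutoff of the control wells' mean inhibition plus 3 SD, cut at about 5.5% in these data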
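Measured by: Kinase-Glo luciferase luminescence reporting remaining unconsumed ATP. Material: purified T. brucei MetRS enzyme. Doses: 11.9 µM compound single dose, 0.9% DMSO. Medium: HEPES buffer containing pyrophosphatase, BSA, spermine, DTT. Times: 15 min preincubation, 2 h reaction, all 25 °C. Reagent: methionine, ATP and bulk E. coli tRNA.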
NTR1 agonist: NTR1 (human) agonism. 330,000 tested, 0.17% active. NTR1-U2OS beta-arrestin-GFP spot imaging, agonist mode. activation, % at 20 µM. AID 493036;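 active = activation at or above 40% of the spot to cytoplasm intensity ratio, with at least 20 cells analyzed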
MC4R ag barr: agonists of human melanocortin 4 receptor (MC4R) beta-arrestin; P32245; U2OS MC4R beta-arrestin complementation, luminescence; percent of melanotan II response, DMSO zero; activation, % at 8.9 µM; 360,000 tested, 0.98% active;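 active = activation above a per-plate cutoff, the mean activation of sample wells on that plate plus 3 SD, cut at about 8% in these data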
Target sequence (P32245 whole entry, looked up): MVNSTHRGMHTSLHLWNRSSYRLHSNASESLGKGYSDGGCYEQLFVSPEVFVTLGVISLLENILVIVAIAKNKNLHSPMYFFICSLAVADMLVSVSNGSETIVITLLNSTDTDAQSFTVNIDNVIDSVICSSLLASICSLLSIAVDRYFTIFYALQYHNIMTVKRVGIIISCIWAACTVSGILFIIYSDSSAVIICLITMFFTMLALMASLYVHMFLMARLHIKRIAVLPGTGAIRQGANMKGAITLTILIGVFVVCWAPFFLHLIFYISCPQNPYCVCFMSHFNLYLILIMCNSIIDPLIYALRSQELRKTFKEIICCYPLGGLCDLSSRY
MC4R antagonist: blocks human MC4R cAMP signaling. 360,000 tested, 0.48% active. P32245. MC4R-expressing cells, MTII-stimulated cAMP, LANCE TR-FRET. inhibition, % at 6.5 µM. AID 540295;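 active = inhibition above its plate's cutoff, the mean of tested wells on that plate plus 3 SD, cut at about 29% in these data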
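System – human MC4R-expressing U2OS cells · Also added – Melanotan II · Dosing – one concentration, 6.5 µM nominal · Timing – 30-min compound, 1-h challenge, 1-h detection, room temperature · Measured by – Eu-cAMP/anti-cAMP TR-FRET, emission 671 nm · Replicates – singlicate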
aDG glyco act: alpha-DG glycosylation activation; Pro5-aDG cells, alpha-DG glycosylation AlphaScreen (IIH6); 0% Pro5, 100% B10-LARGE cell signal; activation, % at 10 µM; 360,000 tested, 0.22% active; AID 624168;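 active = activation of at least 8% versus controls, or a plate z-score of at least 8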;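 note: Pro5 are CHO cells carrying HIG-tagged alpha-DG that lacks glycosylation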
MC4R barr conf: human MC4R beta-arrestin agonism confirmation; shares compounds with MC4R ag barr; U2OS MC4R beta-arrestin recruitment, luminescence; scaled DMSO 0%, Melanotan II 100%; activation, % at 8.9 µM; 2,400 tested, 31% active; AID 602192;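 active = mean activation across replicates above the hit cutoff set in the earlier primary screen, cut at about 8% in these data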
MOR DOR agonist: counter-screen for MC4R agonists: agonists of mu-delta opioid heterodimer | shares compounds with MC4R ag barr | U2OS PathHunter beta-arrestin, beta-gal luminescence; percent of deltorphin B response, DMSO zero | activation, % at 9.2 µM | 2,400 tested, 5.8% active | AID 602194;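 active = mean activation across replicates exceeds the hit threshold derived in the earlier primary screen, cut at about 18% in these data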
A number is an active result; – = inactive; · = no result shown.

SMILES	TAG inh	TbMetRS inhib	NTR1 agonist	MC4R ag barr	MC4R antagonist	aDG glyco act	MC4R barr conf	MOR DOR agonist
CO/N=C/C(=N\Nc1ccc(OC)cc1)C(=O)c1ccc(F)cc1	–	–	–	–	–	–	·	·
COc1ncc(-c2ccc(N3C(c4ccc([N+](=O)[O-])cc4)=Cc4ccccc4C3CC(C)=O)cc2)cn1 (configuration not stated)	·	–	·	·	·	–	·	·
CC[C@H](C)[C@@H](CO)NC(=O)[C@H]1O[C@@H](n2ccc(=O)[nH]c2=O)[C@H](O)[C@@H]1O	·	–	·	·	·	–	·	·
CC1(C)C[C@H](O)[C@]2(CO)[C@H](O)C[C@]3(C)C(=CCC4[C@@]5(C)CC[C@H](O)C(C)(C)C5CC[C@]43C)[C@@H]2C1 (some centres not stated)	–	–	–	18.9	–	–	24.9	21.1
C=CCn1c(=S)[nH]c2cc(C(=O)Nc3ccc(OC)c(OC)c3)ccc2c1=O	·	–	–	10	–	–	–	–
O=C(NC(=S)NCCC1=CCCCC1)c1ccco1	–	–	–	10	–	–	–	–
O=C1CC(c2cccc(Cl)c2)Cc2nc(N3CCN(c4ccccc4)CC3)ncc21 (configuration not stated)	–	–	–	–	–	–	·	·
CCC(=O)Oc1ccc(-c2cnc3ccccc3n2)cc1	·	–	–	–	–	–	·	·
C=CC[C@@H](CC(=O)N[C@@H](CO)Cc1ccccc1)C(=O)N[C@@H](COC(=O)[C@@H](CC=C)Cc1ccc(F)cc1)Cc1c[nH]c2ccccc12	–	–	–	20	–	–	–	–
COc1cccc(C2C(C(=O)Nc3nc4ccccc4s3)=C(C)NC3=C2C(=O)CC(C)(C)C3)c1OC (configuration not stated)	–	–	–	–	–	–	·	·
C=CCOn1c(C)c(C(C)=O)c2c3nonc3ccc21	–	–	–	–	–	–	·	·
NC(=NC(=O)c1cccc(C(F)(F)F)c1)c1ccc(C(F)(F)F)cn1	–	–	–	–	–	–	·	·
O=C(Nc1ccc2ccccc2c1)c1ccc(Cl)cc1Cl	·	–	–	12	–	–	–	–
Cc1ccc(C(O)c2ncc(-c3ccccc3Cl)[nH]2)cc1F (configuration not stated)	–	–	·	–	–	–	·	·
CC(=O)Nc1cccc(-c2cc(NC(C)=O)c3ncc(-c4ccc(F)cc4)n3c2)c1	–	–	·	17	–	–	11	–
Cc1nc2ccc(F)cc2cc1C(=O)Nc1ccc(Cl)c(Cl)c1	–	–	·	9.9	–	–	–	–
CC(C)c1ccc(NC(=O)C2(C)Cc3c(-c4ccc(C(N)=O)cc4)ccnc3O2)cc1 (configuration not stated)	–	–	·	–	–	–	·	·
O=C(Oc1ccc(-c2cnc3ccccc3n2)cc1)c1ccco1	·	–	–	18.1	–	–	–	–
COC(=O)c1ccc(COc2cccn3c(N(C)C(=O)CCC4CCCC4)c(C)nc23)cc1	–	–	·	–	–	–	·	·
Cn1cc([C@]2(O)C(=O)Nc3c(F)cccc32)c2ccccc21	·	–	·	·	·	–	·	·
CCSc1nnc(NC(=O)c2cccc3ccccc23)s1	–	–	–	14	–	–	–	–
COc1ccc(C2Nc3ccccc3C(=O)N2c2ccccc2)cc1CSc1ccccn1 (configuration not stated)	·	–	–	–	–	–	·	·
CC(=O)c1ccc(OC2(C)CCN(Cc3cc4ccccc4[nH]3)C2)cc1 (configuration not stated)	–	–	·	–	–	–	·	·
CC(C)c1ccc(NC(=O)CSc2ncccc2C(=O)Oc2cccc([N+](=O)[O-])c2)cc1	–	–	–	20	–	–	17	–
Cc1cc(NC(=O)c2noc3c2CCCCC3)nn1Cc1ccc(Cl)cc1	·	–	–	12	–	–	–	–
SMILES	TAG inh	TbMetRS inhib	NTR1 agonist	MC4R ag barr	MC4R antagonist	aDG glyco act	MC4R barr conf	MOR DOR agonist
Cc1ccc2nc(-c3ccc(NC(=O)CN4CCN(c5ccccn5)CC4)cc3)sc2c1	–	–	–	10.0	–	–	–	–
CN(CCc1cn[nH]c1)Cc1nc(Cc2ccccc2)no1	–	–	–	–	–	–	·	·
O=[N+]([O-])c1cc(C(F)(F)F)ccc1NCCc1c[nH]c2ccc(O)cc12	·	–	–	15	–	–	–	–
CC(=O)c1cccc(NC(=O)c2cccc3c(-c4cccc(C(N)=O)c4)coc23)c1	–	–	·	20.1	–	–	–	–
CN(C)c1ccc(-c2csc(C(O)c3ccc(F)c(F)c3)n2)cc1 (configuration not stated)	–	–	·	–	–	–	·	·
Cc1ccc(C(=O)NC(=S)Nc2ccc(NC(=O)c3cccc(Cl)c3)cc2)cc1	–	–	–	12.1	–	–	13.3	–
O=C(CCCSc1nc2ccccc2[nH]1)Nc1ccccc1	·	–	–	–	–	–	·	·
COc1ccc(-c2ccc3c(c2)S(=O)(=O)c2cccc(C(=O)NCc4cc(C)oc4C(F)(F)F)c2C3=O)cc1OC	–	–	–	12	–	–	27	–
CC(C)C[C@H]1CN(CCCC[C@H]2CNC(=O)C(=O)N2CCc2ccc(O)cc2)C(=O)C(=O)N1CCc1ccc(O)cc1	·	–	·	·	·	–	·	·
COc1ccc(-c2ccc(-c3nnn(CC(=O)N4CCOCC4)n3)cc2)cc1	·	–	–	–	–	–	·	·
O=C(Cn1c(C(F)(F)F)nc2ccccc21)Nc1ccccc1N1CCOCC1	–	–	–	–	–	–	·	·
COc1ccc(-c2noc(-c3ccc(Br)o3)n2)cc1	–	–	–	–	–	–	·	·
O=c1[nH]nc2c3ccccc3occ1-2	·	–	·	·	·	–	·	·
O=C(c1ccccc1)C1(c2ccccc2)OC1c1ccccc1 (configuration not stated)	–	–	·	–	–	–	·	·
CCCCN(C=O)c1c(CC)nc2c(OCc3ccc(S(C)(=O)=O)cc3)cccn12	–	–	·	–	–	–	·	·
COc1cccc(C(O)c2ncc(-c3cccc4ccccc34)[nH]2)c1 (configuration not stated)	–	–	·	–	–	–	·	·
C=CCNC(=O)/C(C#N)=C/c1cn(-c2ccccc2)nc1-c1cccs1	·	–	–	33	–	–	9.1	–
Cc1ccc2oc(-c3ccc(C)c(NC(=S)NC(=O)c4cccs4)c3)nc2c1	·	–	–	–	–	–	·	·
Cc1cccc2cc(COC(=O)c3cccs3)c(=O)[nH]c12	·	–	–	23	–	–	–	–
CC(C)(C)c1ccc(C(O)c2ncc(-c3cccc(F)c3)[nH]2)cc1 (configuration not stated)	–	–	·	–	–	–	·	·
CC(C)c1ccccc1NC(=O)Nc1nc(C(N)Cc2ccc(C(F)(F)F)cc2)cs1 (configuration not stated)	–	–	·	15	–	–	14	–
CC(C)c1ccc(NC(=O)C2CCN(c3ncnc4c3nc3n4CCCCC3)CC2)cc1	·	–	–	27	–	–	–	–
Cc1cc(C)nc(SCc2nnc(SCC(=O)Nc3ccc(Cl)c(C(F)(F)F)c3)o2)n1	·	–	–	11	–	–	–	–
COc1ccc(C(=O)Nc2ccccc2-c2nnn(CC(=O)NCc3ccco3)n2)cc1	–	–	–	10.8	–	–	10.1	–

Compound activity (PubChem BioAssay)
